Experimental data: ChEMBL document CHEMBL1138950, “Benzimidazole derivatives bearing substituted biphenyls as hepatitis C virus NS5B RNA-dependent RNA polymerase inhibitors: structure-activity relationship studies and identification of a potent and highly selective inhibitor JTK-109” (J Med Chem, 2006)

How the values were obtained:
Hepatitis C virus [1] = assay: Inhibition of HCV subgenomic RNA replication in Huh5-2 cells after 48 hrs by replicon assay; type: functional, organism-based, Hepacivirus hominis; details: Huh-5-2, 48 h
In short: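 Huh-5-2 cells (Huh-7-derived, genotype 1b subgenomic replicon with luciferase reporter) seeded at 5 × 10^3 per well in DMEM with 10% FBS, 37 °C, 5% CO2; compounds added next day, 48 h exposure; luciferase activity read. EC50 is the concentration reducing replication by 50%. Triplicate, mean of three experiments.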

Hepatitis C virus [2] = assay: Inhibition of HCV subgenomic RNA replication in Huh5-2 cells at 10 uM after 48 hrs by replicon assay; type: functional, Hepacivirus hominis; details: Huh-5-2, 48 h
Huh-5-2 = assay: Viability of Huh5-2 cells by MTT assay; type: functional; details: Homo sapiens
[3] = molecular target: RNA-directed RNA polymerase (Hepacivirus hominis, UniProt O39930); assay: Inhibition of HCV 1b BK six His-tagged C-terminal truncated 544 amino acid NS5B RNA dependent RNA polymerase; design: species or system Hepatitis C virus subtype 1b
In short: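 HCV genotype 1b (BK) NS5B lacking 47 C-terminal residues, His6-tagged, E. coli-expressed; 7 nM enzyme with 5 µg HCV 3′X RNA template-primer, 50 µM each ATP/GTP/CTP, 2 µM UTP plus [3H]-UTP; pH 7.5 Tris, 5 mM MgCl2. Compounds in DMSO (5% final). 60 min at 25 °C; TCA-precipitable radioactivity read. Triplicate, mean of three experiments.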

[4] = Plasma concentration in rat at 30 mg/kg, po after 2 hrs; type: ADME, organism-based; design: dose 30 mg/kg, route oral
In short: (§1)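 Rats dosed orally at 30 mg/kg; plasma sampled at 1 and 2 h; n = 2 or 3.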

[5] = Plasma concentration in rat at 30 mg/kg, po after 1 hr; type: ADME, organism-based; design: dose 30 mg/kg, route oral; in short: as §1
[6] = Therapeutic index, CC50 for viability of Huh5-2 cells/EC50 for inhibition of HCV subgenomic RNA replication; type: cell-based, Huh-5-2; details: human, read-out: Ratio CC50/EC50
[7] = Distribution coefficient, log D at pH 7.2; type: physicochemical; details: octanol/water
[8] = Apparent permeability in Caco-2 cells; type: ADME, cell-based; details: human

Chain of RNA-directed RNA polymerase (O39930 whole entry, the tested form may be a part): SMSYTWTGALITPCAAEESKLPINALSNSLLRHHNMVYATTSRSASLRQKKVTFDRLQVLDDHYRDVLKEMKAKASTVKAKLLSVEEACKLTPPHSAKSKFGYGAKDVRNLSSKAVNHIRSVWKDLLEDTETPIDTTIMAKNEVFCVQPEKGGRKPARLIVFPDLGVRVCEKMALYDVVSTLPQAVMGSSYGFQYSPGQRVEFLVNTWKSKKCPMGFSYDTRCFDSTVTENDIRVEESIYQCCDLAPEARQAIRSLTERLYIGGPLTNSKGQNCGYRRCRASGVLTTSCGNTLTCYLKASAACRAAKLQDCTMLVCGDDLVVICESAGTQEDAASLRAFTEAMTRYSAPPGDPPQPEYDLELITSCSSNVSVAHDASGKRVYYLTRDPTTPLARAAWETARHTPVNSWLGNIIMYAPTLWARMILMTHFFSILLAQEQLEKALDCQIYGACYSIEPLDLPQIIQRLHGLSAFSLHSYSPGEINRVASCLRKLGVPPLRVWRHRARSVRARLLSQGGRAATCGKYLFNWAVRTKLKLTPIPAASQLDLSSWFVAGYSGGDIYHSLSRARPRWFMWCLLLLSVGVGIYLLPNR

Row | EC50 (Hepatitis C virus [1]) [nM] | IC50 [3] [nM] | concentration at 2 h [4] [nM] | concentration at 1 h [5] [nM] | logD [7] | Papp [8] [×10⁻⁶ cm/s] | SMILES | inhibition at 10 µM (Hepatitis C virus [2]) [%] | CC50 (Huh-5-2) [µM] | selectivity ratio [6]
1 | > 10000 | 580 | – | – | – | – | Cc1nc(COc2ccc(-c3nc4cc(C(=O)O)ccc4n3C3CCCCC3)cc2)c(-c2ccc(Cl)cc2)o1 | 30 | 39 | –
2 | 380 | 21 | 600 | 1300 | – | – | CCCNC(=O)c1ccc(-c2ccc(Cl)cc2)c(COc2ccc(-c3nc4cc(C(=O)O)ccc4n3C3CCCCC3)c(F)c2)c1 | – | 24 | 63
3 | > 10000 | 58 | – | – | 3.26 | 23.4 | O=C(O)c1ccc(-c2ccc(Cl)cc2COc2ccc(-c3nc4cc(C(=O)O)ccc4n3C3CCCCC3)cc2)cc1 | – | > 50 | –
4 | 360 | 12 | 500 | 700 | – | – | CNC(=O)c1ccc(-c2ccc(Cl)cc2)c(COc2ccc(-c3nc4cc(C(=O)O)ccc4n3C3CCCCC3)c(F)c2)c1 | – | 25 | 69
